These results are taken from ChEMBL document CHEMBL1140997 (Bioorg Med Chem, 2009).

A short description of test [1]: Inhibition of TNFalpha induced NF-kappaB activation in human 293 cells after 24 hrs by luciferase reporter gene assay. It is filed as cell-based. The conditions noted are these: HEK293, 24 h. The gist of the method:
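Cells incubated 24 h with TNFα (20 ng/ml) and test compounds, PBS-washed, lysed 10 min, luciferase read. Screen at 20 µg/ml; active compounds then run as dose-response in duplicate. Values are % of TNFα-treated control; IC50 from five serial dilutions, mean of two experiments.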
Background: In a reporter assay the amount or activity of a reporter protein is the signal.

Test [2] has as its target T1, Prostaglandin G/H synthase 2 (Homo sapiens, UniProt P35354).
T1 sequence (P35354 whole entry): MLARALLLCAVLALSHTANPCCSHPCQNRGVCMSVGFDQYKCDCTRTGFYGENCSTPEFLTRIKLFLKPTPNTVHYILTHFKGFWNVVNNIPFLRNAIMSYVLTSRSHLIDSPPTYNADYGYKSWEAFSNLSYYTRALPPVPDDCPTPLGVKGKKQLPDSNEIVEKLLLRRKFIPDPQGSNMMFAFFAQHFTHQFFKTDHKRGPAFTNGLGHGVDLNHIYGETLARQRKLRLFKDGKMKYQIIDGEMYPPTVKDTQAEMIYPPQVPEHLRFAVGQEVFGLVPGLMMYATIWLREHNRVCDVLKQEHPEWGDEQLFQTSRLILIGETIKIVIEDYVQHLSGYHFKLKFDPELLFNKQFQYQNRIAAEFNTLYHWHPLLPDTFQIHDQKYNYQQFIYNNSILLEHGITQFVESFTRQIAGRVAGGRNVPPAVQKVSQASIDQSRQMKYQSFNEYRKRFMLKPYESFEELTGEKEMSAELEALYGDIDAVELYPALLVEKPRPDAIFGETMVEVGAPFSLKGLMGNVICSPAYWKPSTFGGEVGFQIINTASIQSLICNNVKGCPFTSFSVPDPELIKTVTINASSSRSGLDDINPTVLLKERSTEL
The test can be described thus: Inhibition of COX2.

Test [3] deals with Prostaglandin G/H synthase 1 (Homo sapiens, UniProt P23219). The test can be described thus: Inhibition of COX1. The method, boiled down: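 Reaction in 100 mM Tris-HCl pH 8.0 containing 1 µM heme, 500 µM phenol and 300 µM epinephrine, with enough COX-1 to make 150 ng/ml PGE2. Started with arachidonic acid (10 µM final), 10 min at room temperature, stopped into indomethacin. PGE2 measured by ELISA against a PGE2 standard curve. Values are % of solvent control; IC50 from four serial dilutions, mean of two experiments.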
Sequence of Prostaglandin G/H synthase 1 (P23219 whole entry): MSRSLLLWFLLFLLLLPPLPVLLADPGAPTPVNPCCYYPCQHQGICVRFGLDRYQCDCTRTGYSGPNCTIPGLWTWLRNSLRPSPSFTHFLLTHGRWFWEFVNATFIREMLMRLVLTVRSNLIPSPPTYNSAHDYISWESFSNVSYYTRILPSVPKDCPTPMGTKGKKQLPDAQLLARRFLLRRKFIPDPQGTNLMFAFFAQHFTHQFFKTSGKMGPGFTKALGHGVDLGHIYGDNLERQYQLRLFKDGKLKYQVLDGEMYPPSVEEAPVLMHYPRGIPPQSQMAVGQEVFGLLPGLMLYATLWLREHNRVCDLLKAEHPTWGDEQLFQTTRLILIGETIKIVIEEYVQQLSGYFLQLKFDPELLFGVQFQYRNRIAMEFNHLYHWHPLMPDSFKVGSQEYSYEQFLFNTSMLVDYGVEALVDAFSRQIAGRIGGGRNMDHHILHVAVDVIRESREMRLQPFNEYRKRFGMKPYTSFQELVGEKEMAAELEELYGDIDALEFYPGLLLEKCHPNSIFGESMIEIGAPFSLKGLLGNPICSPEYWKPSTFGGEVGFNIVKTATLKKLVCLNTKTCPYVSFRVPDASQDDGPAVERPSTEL

In test [1], `COc1cc(/C=C/c2ccc(F)cc2)cc(OC)c1` showed an IC50 of 37.5 µM.
Regarding `COc1cc(/C=C/c2ccc([N+](=O)[O-])cc2)cc(OC)c1`, the values for the IC50 in test [2] and in test [3] were 5.94 µM and 10 µM, respectively.
Consider `COc1ccc(/C=C/c2ccc(O)c(O)c2)cc1`, for which, in test [1], half-maximal inhibition (IC50) was put at 12.2 µM.
On to `COc1ccc(/C=C/c2ccc(OC)c(OC)c2)cc1`, for which the IC50 in test [1] was found to be 52 µM. Against the preceding molecule, the IC50 is about 4.3-fold higher.
For the molecule `Oc1ccc(/C=C/c2ccc(O)c(O)c2)cc1`, the IC50 in test [1] came to 12.7 µM.
As for `COc1cc(/C=C(/c2ccc(F)cc2)C(F)(F)F)cc(OC)c1`, the IC50 in test [3] is 3 µM; in test [1], 39 µM.
As for `CC/C(=C\c1ccc(C(F)(F)F)cc1)c1cc(O)cc(O)c1`, the IC50 in test [3] was 0.99 µM.
In test [1], `C/C(=C\c1ccc(O)c(O)c1)c1ccc(Cl)cc1` showed an IC50 of 37.5 µM.
For `Oc1cc(O)cc(/C=C/c2ccc(F)cc2)c1`, the IC50 in test [3] is 51.3 µM; in test [1] it was 52.1 µM.
For `COc1ccc(/C=C/c2cccc(F)c2)cc1OC`, the IC50 stood at 3.2 µM in test [3] and 38.8 µM in test [1].
In the same order, the values of `Oc1ccc(/C=C/c2cccc(F)c2)cc1O` are 11.5 µM and 10.3 µM.
Regarding `C/C(=C\c1cc(O)cc(O)c1)c1cccc(F)c1`, the results for the IC50 in test [2] and in test [3] were 2.54 µM and 4.9 µM, respectively.
In the same order, the values of `CC/C(=C\c1ccc(N(C)C)cc1)c1cc(O)cc(O)c1` are 2.2 µM and 7.4 µM.
With `CC/C(=C\c1cc(OC)cc(OC)c1)c1ccc(OC)c(OC)c1`, the IC50 in test [1] stood at 27.2 µM.
In the case of `CC/C(=C\c1cc(O)cc(O)c1)c1ccc(Cl)cc1`, the IC50 came out at 11.6 µM in test [3] and 38.3 µM in test [1].
On to `CC/C(=C\c1cc(O)cc(O)c1)c1cccc(F)c1`, for which the half-maximal inhibitory concentration (IC50) in test [2] stood at 17.7 µM; in test [3] it was 3.5 µM; in test [1] it was 25.7 µM.
Turning to `CC/C(=C\c1cc(O)cc(O)c1)c1ccc(N(C)C)cc1`, the IC50 in test [2] is 14.8 µM; in test [3] it was 30.5 µM.
Molecule `COc1cc(/C=C/c2ccc3ccccc3c2)cc(OC)c1` came in with an IC50 in test [1] of 18.8 µM.
`COc1cccc(/C=C/c2ccc(OC)c(OC)c2)c1` gave a concentration for half-maximal inhibition (IC50) in test [1] of 17.3 µM.
For the molecule `Oc1ccc(/C=C/c2ccc(F)cc2)cc1O`, the IC50 in test [1] is 17.9 µM.
The same measure, in the same setting: in the case of `COc1ccc(/C=C/c2ccc(N(C)C)cc2)cc1OC` it was 34.7 µM.
As for `C/C(=C\c1cc(O)cc(O)c1)c1ccc(O)cc1`, the IC50 in test [2] was 1.57 µM; in test [3] it was 1.9 µM.
Take `C/C(=C\c1cc(O)cc(O)c1)c1ccc(C(F)(F)F)cc1`: the IC50 in test [3] was found to be 0.97 µM; in test [1] it was 34.2 µM.
The molecule `Oc1ccc(/C=C/c2ccc(C(F)(F)F)cc2)cc1O` came in with an IC50 in test [1] of 14.8 µM.
Same read-out and setting: in the case of `Oc1ccc(/C=C/c2ccc3ccccc3c2)cc1O` it was 6.91 µM.
On the same count and under the same terms, in the case of `COc1ccc(/C(=C/c2cc(OC)cc(OC)c2)C(F)(F)F)cc1` it was 37.8 µM.
The molecule `COc1ccc(/C=C(/c2cc(OC)cc(OC)c2)C(F)(F)F)cc1` returned an IC50 in test [3] of 7.8 µM.
Consider `COc1ccc(/C(C)=C/c2cc(O)cc(O)c2)cc1`, for which the IC50 was 16 µM in test [2], 12.4 µM in test [3] and 35.2 µM in test [1].
Molecule `COc1ccc(/C(C)=C/c2cc(OC)cc(OC)c2)cc1` registered an IC50 in test [1] of 27.1 µM. This lies in the double-digit micromolar range.
As to `COc1ccc(/C(C)=C/c2ccc3ccccc3c2)cc1`, in test [1], the IC50 turned out to be 48.2 µM.
`COc1ccc(/C(C)=C/c2cc(O)cc(O)c2)cc1OC`: the results for the IC50 in test [3] and in test [1] were 11.4 µM and 13.1 µM, respectively.
In the same order, the values of `C/C(=C\c1cc(O)cc(O)c1)c1ccc(Cl)cc1` are 5.3 µM and 39.2 µM.
In the case of `C/C(=C\c1ccc(C(F)(F)F)cc1)c1ccc(O)c(O)c1`, the IC50 in test [2] came out at 1.74 µM.
Turning to `C/C(=C\c1ccc2ccccc2c1)c1cc(O)cc(O)c1`, half-maximal inhibition in test [1] (IC50) was put at 42.3 µM.
`Oc1cc(O)cc(/C=C/c2ccc3ccccc3c2)c1` yielded an IC50 in test [3] of 18.4 µM. That is a double-digit micromolar value.
For `C/C(=C\c1ccc(C(F)(F)F)cc1)c1cc(O)cc(O)c1`, the IC50 in test [3] was found to be 10.9 µM.
The same measure, in the same setting: then `CC/C(=C\c1cccc(F)c1)c1cc(O)cc(O)c1`, with 5.4 µM.
In the case of `C/C(=C\c1ccc(N(C)C)cc1)c1cc(O)cc(O)c1`, the IC50 stood at 1.74 µM in test [2] and 10.7 µM in test [3].
As to `COc1cc(/C=C(/c2cccc(C(F)(F)F)c2)C(F)(F)F)cc(OC)c1`, in test [1], the half-inhibitory concentration (IC50) came to 31.9 µM.
On the same count and under the same terms, in the case of `COc1ccc(/C=C(/c2cccc(C(F)(F)F)c2)C(F)(F)F)cc1OC` it was 25.5 µM.
For `Oc1cc(O)cc(/C=C/c2cccc(F)c2)c1`, the IC50 in test [2] worked out at 0.82 µM; in test [3] it was 16.5 µM.
On to `Oc1cc(O)cc(/C=C/c2ccc(C(F)(F)F)cc2)c1`, for which the IC50 in test [3] amounted to 29.7 µM; in test [1] it was 12.9 µM.
`O=[N+]([O-])c1ccc(/C=C/c2cc(O)cc(O)c2)cc1`: the figures for the IC50 in test [2] and in test [3] were 31.6 µM and 2.2 µM, respectively.
In turn, `CN(C)c1ccc(/C=C/c2cc(O)cc(O)c2)cc1` gave an IC50 in test [3] of 17.8 µM.
For the molecule `C/C(=C\c1ccc(C(F)(F)F)cc1)c1ccc(O)cc1`, the IC50 in test [2] is 0.47 µM; in test [3] it was 36.3 µM.
With `C/C(=C\c1ccc(O)cc1)c1cc(O)cc(O)c1`, the values for the IC50 in test [2], in test [3] and in test [1] were 1.78 µM, 1.9 µM and 26.2 µM, respectively.
Regarding `COc1ccc(/C=C(\C)c2cc(O)cc(O)c2)cc1OC`, the IC50 in test [2] worked out at 12.8 µM; in test [3], 10.6 µM.
`C/C(=C\c1ccc(O)c(O)c1)c1ccc(O)cc1` gave an IC50 in test [1] of 21.3 µM.
Consider `COc1cc(/C=C(\C)c2ccc(C(F)(F)F)cc2)cc(OC)c1`, for which the IC50 in test [3] was found to be 32.6 µM.
Still for that read-out and setting: then `C/C(=C\c1cccc(F)c1)c1cc(O)cc(O)c1`, with 10.5 µM.
In the case of `CC/C(=C\c1cc(O)cc(O)c1)c1ccc2ccccc2c1`, the IC50 came to 3.3 µM in test [2] and 0.17 µM in test [3].
Regarding `CC/C(=C\c1ccc(OC)c(OC)c1)c1cc(O)cc(O)c1`, in test [3], the IC50 turned out to be 9.7 µM.
For `COc1cc(/C=C/c2ccc(O)cc2)cc(OC)c1` [PTEROSTILBENE], the half-inhibitory concentration (IC50) in test [2] turned out to be 0.82 µM; in test [3], 0.7 µM; in test [1], 19.5 µM.
For the molecule `COc1ccc(/C=C/c2cc(O)cc(O)c2)cc1` [RESVERATROL 4'-METHYL ETHER], the IC50 in test [2] was determined as 19.6 µM; in test [3], 25.8 µM.
For `Oc1ccc(/C=C/c2cc(O)cc(O)c2)cc1` [RESVERATROL], it took 16.1 µM to reach half-maximal inhibition in test [1] (IC50). This counts as double-digit micromolar.
Still for that read-out and setting: then `COc1ccc(/C=C/c2cc(OC)cc(OC)c2)cc1` [TRISMETHOXYRESVERATROL], with 28.3 µM.

The IC50 is the concentration at which inhibition is half-maximal. Lower therefore signals inhibition by little substance.
